MEKK3 PB1 HTS = modulators (inhibitors or enhancers) of MEK5 binding to human MEKK3 PB1 domain. 1.4% of 290,000 active. binding response (% of control), % at 10 µM. bead-based flow cytometry, Alexa488-MEK5 binding to MEKK3; actives lie on both sides; 0 = blocked by unlabeled MEK5, 100 = vehicle. AID 1529. Q99759;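 active = binding response more than 3 SD above or below the average of its plate-row segment, actives on both sides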;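 also: Alexa488 bead fluorescence after subtracting the streptavidin-only scavenger bead signal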
Target sequence (Q99759 whole entry, looked up, the tested form may be a part): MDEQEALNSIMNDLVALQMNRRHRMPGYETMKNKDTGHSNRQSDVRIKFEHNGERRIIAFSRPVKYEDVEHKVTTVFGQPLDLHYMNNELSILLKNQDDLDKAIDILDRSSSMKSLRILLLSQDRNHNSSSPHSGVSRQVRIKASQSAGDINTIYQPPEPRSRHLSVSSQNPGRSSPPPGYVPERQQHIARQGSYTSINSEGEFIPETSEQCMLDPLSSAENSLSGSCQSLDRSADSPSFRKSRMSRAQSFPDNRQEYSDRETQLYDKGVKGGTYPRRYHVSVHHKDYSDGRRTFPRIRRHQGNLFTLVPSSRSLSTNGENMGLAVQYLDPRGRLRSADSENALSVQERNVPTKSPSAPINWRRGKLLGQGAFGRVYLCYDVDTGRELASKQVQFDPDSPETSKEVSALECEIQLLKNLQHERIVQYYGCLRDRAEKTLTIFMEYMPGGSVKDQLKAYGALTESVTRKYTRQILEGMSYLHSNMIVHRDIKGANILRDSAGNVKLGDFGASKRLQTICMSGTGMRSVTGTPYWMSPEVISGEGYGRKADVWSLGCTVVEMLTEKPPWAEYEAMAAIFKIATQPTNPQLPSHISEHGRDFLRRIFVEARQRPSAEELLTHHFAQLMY
MEKK2 WT-MEK5 = raises or lowers MEK5 binding to wildtype human MEKK2 PB1 domain; bead flow cytometry, Alexa488-MEK5 binding to MEKK2 WT; actives lie on both sides; 1.1% of 290,000 active; binding response (% of control), % at 10 µM; in the data active = binding response below about 67% or above about 130%
VIM-2 inhibitor = inhibitors of Pseudomonas aeruginosa VIM-2 metallo-beta-lactamase; purified VIM-2, nitrocefin hydrolysis, epi-absorbance fluorescence; inhibition, % at 5.6 µM; 0.89% of 290,000 active; AID 1527;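 active = inhibition above the mean of all tested compounds plus 3 SD, cutoff set per screening run, cut at about 7.5% in these data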;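 also: red hydrolysis product quenches plate fluorescence so inhibitors raise well fluorescence; 0% = enzyme with DMSO and 100% = DMSO without enzyme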
IMP-1 inh = inhibitors of Pseudomonas aeruginosa IMP-1 metallo-beta-lactamase. purified IMP-1, nitrocefin hydrolysis, epi-absorbance fluorescence. inhibition, % at 5.6 µM. 0.45% of 290,000 active. AID 1556;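 active = inhibition above the mean plus 3 SD of all compounds in the same screening run, cut at about 4.5% in these data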;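 also: 0% = IMP-1 with DMSO and 100% = DMSO wells lacking enzyme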
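assay system = purified recombinant IMP-1 metallo-beta-lactamase enzyme | schedule = 15 min preincubation plus 25 min reaction at 25 °C | signal = Epi-absorbance fluorescence, 480 nm excitation, 530 nm emission | read-out basis = percent inhibition from optical density relative to buffer-blank wells | controls = IMP-1 with DMSO as 0%, enzyme-free DMSO as 100%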
MEKK2mut PB1 HTS = signal of MEK5 binding to mutant human MEKK2 PB1 domain; bead flow cytometry, Alexa488-MEK5 binding to MEKK2 mutant; percent response, % at 10 µM; 0.35% of 290,000 active; AID 1530; in the data active = percent response above about 24%, passing the limit was not always enough
Numbers without * were called inactive; · = no result shown; [ ] = remark or other dose. Shown are actives, neighbours in structure and some others; about 3.4% of the full set was active somewhere.

SMILES | MEKK3 PB1 HTS | MEKK2 WT-MEK5 | VIM-2 inhibitor | IMP-1 inh | MEKK2mut PB1 HTS
S=c1[nH]cc(-c2ccccc2)n1-c1ccccc1Cl | 100 | 94 | -1 | -4 | -2
CCC(C)c1ccc(NC(=O)CN(C)CC(=O)Nc2cccc(OC)c2)cc1 (stereo not drawn) | 101 | -6.0* | 0 | -2 | -6
CCN(CC)CCC(=O)NC(C)(C)Cc1ccc(O)cc1 | 104 | 104 | 1 | 0 | 4
Cc1nc(NC(=O)CC(C)C)sc1-c1csc(Nc2ccc(Cl)cc2Cl)n1 | 95 | 103 | 0 | 0 | -1
COc1ccc(CC(=O)NNC(=O)c2ccc(NC(C)=O)cc2)cc1 | 101 | 100 | -1 | 9.6* | -3
CCc1c(C)nc(SCC(=O)Nc2cccc(Br)c2)[nH]c1=O | 104 | 97 | -4 | -2 | 2
S=c1[nH]nc(CSCc2ccccc2Cl)n1C1CCCCC1 | 95 | 94 | 0 | -2 | -4
CCCCN(CC)S(=O)(=O)c1ccc(C(=O)N(CCCN(C)C)c2nc3cc(C)cc(C)c3s2)cc1 | 145* | 162* | 1 | 0 | 6
COc1cccc(-n2c(C)nn(C)c2=O)c1 | 104 | 102 | -1 | -2 | 3
O=c1[nH]c(C(Cl)Cl)nc2sc3c(c12)CCN(Cc1ccccc1)C3 | 89 | 92 | 3 | 11* | -4
Cc1nc(-c2ccccc2)nc2[nH]ccc(=O)c12 | 90 | 90 | -5 | -5 | -4
CCCCc1c(O)nc(SCC(=O)c2ccccc2)[nH]c1=O | 101 | 98 | 0 | 12* | 0
CCN(CC)c1ccc(O)c(C=Nc2ccc(C)c(C)c2)c1 | 86 | 64 | 1 | 0 | -21
O=C(NC1CCSC1=O)c1ccccc1 (stereo not drawn) | 100 | 91 | -3 | -2 | -2
CC(=O)Nc1cccc(OCc2ccc(F)cc2)c1 | 98 | 96 | 0 | 1 | -5
CCC(=O)Nc1ccc(NCc2ccc(-c3ccccc3)cc2)cc1 | 107 | 104 | -4 | -3 | 8
CCOc1cc(/C=C/C(=O)Nc2ccc(C(=O)NCCN(CC)CC)cc2)ccc1OCC(C)C | 122 | 138* | -2 | 0 | 4
COC(=O)c1ccc(NC(=S)Nc2ccc3ccccc3c2)cc1 | 99 | 99 | 2 | 5.2* | 4
COc1cc(OC)c(C2N(c3ccc(Cl)cc3)C(=O)C3CCCN32)cc1OC (stereo not drawn) | 96 | 10* | 0 | -3 | 13
O=C(c1ccoc1)N1CCC2(CC1)Oc1ccc(F)cc1C(=O)C21CC(c2ccc(Cl)cc2)=NO1 (stereo not drawn) | 96 | 87 | · | · | 3
COc1ccc(C=Nc2cccc3c(=O)[nH][nH]c(=O)c23)c2ccccc12 | 102 | 101 | -1 | 27* | 2
COc1cnc(SC)nc1Nc1ccc(C#N)cc1 | 106 | 101 | 9.1* | -3 | 6
COC(=O)c1[nH]c2ccccc2c1NC(=O)CN1CCN(c2cccc(OC)c2)C(C)C1 (stereo not drawn) | 114 | 107 | -2 | 5.8* | 3
Cc1ccc(N2CC(C)Cn3c2nc2c3c(=O)[nH]c(=O)n2C)cc1C (stereo not drawn) | 106 | 110 | 8.7* | -2 | 10
Cn1nc(-c2ccc(Cl)cc2)c2cc(C(=O)NC3CC3)sc21 | 107 | 105 | -1 | -2 | 3
SMILES | MEKK3 PB1 HTS | MEKK2 WT-MEK5 | VIM-2 inhibitor | IMP-1 inh | MEKK2mut PB1 HTS
CC(C)Cc1nc2c(nnn2Cc2ccccc2F)c(=O)[nH]1 | 88 | 87 | 0 | 3 | -4
Cn1c2ccc(Br)cc2c2nnc(SCC(=O)O)nc21 | 99 | 101 | 9.8* | 2 | 0
O=C1NC(=S)S/C1=C\c1ccc(SCc2ccco2)o1 | 101 | 102 | 4 | 9.7* | 2
Cn1c(SCC(=O)Nc2ccccc2Cl)nnc1C1CC1 | 108 | 109 | 0 | -1 | 12
CCCCCCC(=O)Nc1nc(C)c(-c2csc(Nc3cc(OC)ccc3OC)n2)s1 | 100 | 113 | -2 | 10* | 1
O=C(CCN1CCCO1)N1CCCC(N2CCN(c3ccccc3F)CC2)C1 (stereo not drawn) | 104 | 103 | -2 | -2 | 4
O=C(Nc1ccc(N2CCCCC2)cc1)c1cccnc1Cl | 108 | 111 | 0 | -3 | 5
CCOC(=O)Cc1nnc(NC(=O)C(CC)Sc2nnc3c4ccccc4n(C)c3n2)s1 (stereo not drawn) | 99 | 95 | 9.3* | -1 | -3
Cc1c2c(n3c(nc4ccccc43)c1C#N)N(Cc1cccnc1)CC2 | · | · | 9.6* | -2 | ·
OC(COc1ccccc1)CN1CCN(C(c2ccccc2)c2ccccc2)CC1 (stereo not drawn) | 114 | 131 | -2 | -4 | 23
C=CCn1c(SCC(C)=O)nc2scc(-c3ccco3)c2c1=O | 96 | 95 | 4 | 16* | -6
S=C(NCc1ccc(Cl)c(Cl)c1)NCc1ccco1 | 102 | 99 | -3 | -2 | -2
CCOC(=O)c1cnc2c(C)c(Cl)ccc2c1N1CCN(CC)CC1 | 95 | 103 | 5 | -3 | 4
C=CCSc1ncnc2sc(C)c(C)c12 | 95 | 92 | -3 | -2 | -2
Oc1ccc(Cl)cc1CNc1nccs1 | 103 | 103 | 2 | 8.4* | 2
Cc1ccc(S(=O)(=O)Nc2cccc3ncccc23)s1 | 1.0*[inhibitor] | -1.0*[inhibitor] | -1 | -3 | -9
CC1(C)Cc2c(c(N3CCOCC3)nc3sc4c(NN)ncnc4c23)CS1 | 96 | 94 | 0 | 12* | -2
O=C(OCCC1Oc2cccnc2NC1=O)c1ccc(F)cc1 (stereo not drawn) | 99 | 98 | 1 | 0 | 0
COc1ccc(-c2nc(C#N)c(N3CCC(C(N)=O)CC3)o2)cc1OC | 101 | 95 | 1 | -1 | 1
S=c1nc(-c2ccccc2)n(-c2ccccc2)[nH]1 | 102 | 103 | 9.8* | 0 | 3
CN(C)Cc1c(O)ccc2occ(C(=O)c3ccc(F)cc3)c12 | 102 | 101 | -3 | -4 | 1
CCN(CC)S(=O)(=O)c1ccc(OC)c(NS(=O)(=O)Cc2ccccc2)c1 | 110 | 108 | 0 | -4 | 16
CN1CCN(C(c2ccc(Cl)cc2)c2cc(Cl)c3cccnc3c2O)CC1 (stereo not drawn) | 106 | 137* | -7 | -3 | 28*
O=C(CSc1n[nH]c(=O)n1Cc1ccco1)N1CCOCC1 | 97 | 100 | -1 | 1 | -3
O=C(/C(=C\c1ccccc1)c1nc2ccccc2[nH]1)c1ccc(Cl)cc1 | 93 | 5.0* | -3 | -2 | 5
Cc1ccc(CN2C(=O)CCC2C(=O)NCC2CCCO2)cc1 (stereo not drawn) | 98 | 100 | -1 | -2 | 2
COc1cc(/C=N/NC(=O)c2sc(N)c(C#N)c2C)ccc1O | 106 | 104 | -4 | -3 | 7
N#Cc1c(SCC(=O)O)nc(N2CCOCC2)c2c1CCCC2 | 119 | 105 | -1 | -3 | 19
CCCn1c(/N=C/c2c[nH]c3ccccc23)nc2ccccc21 | 101 | 104 | -1 | -3 | -3
